The record followed here is ChEMBL document CHEMBL3045942, “Design, synthesis, and anti-tobacco mosaic virus (TMV) activity of phenanthroindolizidines and their analogues” (2012).

Type in all cases: functional
For assay [1], the system named is Tobacco mosaic virus. Briefly: Antiviral activity against Tobacco mosaic virus (TMV) assessed as inhibition at 500 ug/mL. The method in brief: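 Half-leaf method on fresh Nicotiana tabacum var. Xanthi nc leaves at the 5–6 growth stage. Leaves were inoculated by juice-leaf rubbing with TMV at 5.88 × 10−2 μg mL−1, then cut in halves along the main vein. Halves were immersed 20 min in compound solution or double-distilled water as control, then kept 25 °C for 72 h. Inhibition % = (mean control lesions − mean treated lesions)/mean control lesions × 100. At least 3 replicates.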

Assay [2] has as its system Tobacco mosaic virus. Briefly: Antiviral activity against Tobacco mosaic virus (TMV) assessed as inhibition at 1 ug/mL.
Assay [3] has as its system Tobacco mosaic virus. Description: Antiviral activity against Tobacco mosaic virus (TMV) inoculated in 5-6 growth stage leaf assessed as inhibition effect at 100 ug/mL at 25 degC after 72 hr by half-leaf method. A digest of the protocol:
(§1)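 Half-leaf assay on fresh leaves of Nicotiana tabacum var. Xanthi nc at the 5–6 growth stage. Leaves were rub-inoculated with leaf juice (TMV 5.88 × 10−2 μg mL−1) and cut in halves along the main vein. One half was immersed in compound solution and the other in double-distilled water for 20 min, then kept at 25 °C for 72 h. Inhibition % = (mean control lesions − mean treated lesions)/mean control lesions × 100. At least 3 replicates.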

For assay [4], the system named is Tobacco mosaic virus. Briefly: In vivo antiviral activity against Tobacco mosaic virus (TMV) inoculated right side of Nicotiana tabacum L. leaves assessed as protection effect at 500 ug/mL preincubated 12 hr before viral challenge measured after 3 to 4 days. A digest of the protocol:
(§2)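 Protective test on same-age growing Xanthi nc tobacco leaves. Compound solution was smeared on the left half and solvent on the right half as control. After 12 h, leaves were inoculated with TMV applied by brush. Inhibition % = (mean control lesions − mean treated lesions)/mean control lesions × 100. Three replicates.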

Assay [5] concerns Tobacco mosaic virus. Description: Antiviral activity against Tobacco mosaic virus (TMV) inoculated in 5-6 growth stage leaf assessed as inhibition effect at 500 ug/mL at 25 degC after 72 hr by half-leaf method. The method in brief: as §1
The subject of assay [6] is Tobacco mosaic virus. Description: In vivo antiviral activity against Tobacco mosaic virus (TMV) pre-inoculated Nicotiana tabacum L. leaves assessed as curative effect at 100 ug/mL measured after 3 to 4 days. The method in brief:
(§3)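 Curative test on same-age growing Xanthi nc leaves. Whole leaves were first inoculated with TMV (6.0 × 10−3 mg mL−1), then washed with water and dried. Compound solution was smeared on the left half and solvent on the right half as control. Local lesions were counted 3–4 days after inoculation, and inhibition % was derived from mean lesion numbers. Three replicates.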

Assay [7] relates to Tobacco mosaic virus. Description: In vivo antiviral activity against Tobacco mosaic virus (TMV) pre-inoculated Nicotiana tabacum L. leaves assessed as curative effect at 500 ug/mL measured after 3 to 4 days. The method in brief: as §3
The test system of assay [8] is Tobacco mosaic virus. Briefly: In vivo antiviral activity against Tobacco mosaic virus (TMV) inoculated left side of Nicotiana tabacum L. leaves assessed as inactivation effect at 100 ug/mL co-incubated with virus measured after 3 to 4 days. The method in brief:
(§4)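 Inactivation test in N. tabacum var. Xanthi nc. Virus was mixed with an equal volume of compound solution for 30 min and the mixture inoculated on the left leaf half. The right half received a solvent–virus mixture as control. Local lesions were counted 3–4 days after inoculation. Inhibition % was calculated from mean lesion numbers of control versus treated halves. Three replicates.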

The test system of assay [9] is Tobacco mosaic virus. Description: In vivo antiviral activity against Tobacco mosaic virus (TMV) inoculated left side of Nicotiana tabacum L. leaves assessed as inactivation effect at 500 ug/mL co-incubated with virus measured after 3 to 4 days. The method in brief:
as §4

Assay [10] deals with Tobacco mosaic virus. Briefly: In vivo antiviral activity against Tobacco mosaic virus (TMV) inoculated right side of Nicotiana tabacum L. leaves assessed as protection effect at 100 ug/mL preincubated 12 hr before viral challenge measured after 3 to 4 days. The method in brief:
as §2

For the compound `O=C1NCNC(=O)N1`, in assay [1], the inhibition (as a rule, the drop in the measured response relative to a control, in per cent) at 500 µg/mL came out at 50%.

On to `CC(=O)N1CN(C(C)=O)C(=O)NC1=O`, for which the inhibition at 500 µg/mL in assay [1] stood at 50%.

As to `COc1cc2c3c(c4ccc(O)cc4c2cc1OC)CN1CCC[C@@H]1C3`, the inhibition at 1 µg/mL in [2] was determined as 70%.

In the case of `CNCC(=O)N[C@@H](CO)C(=O)N[C@H]1[C@H](O)[C@@H](O)[C@H](n2ccc(N)nc2=O)O[C@@H]1C(N)=O` [NINGNANMYCIN], the inhibition at 100 µg/mL in [3] turned out to be 30.4%. The Activity in assay [4] is reported as 66.6%; in [6], 18.9%; in [7], 56%; in [8], 37.7%; in assay [9], 68.5%; in assay [10] it was 25.2%. For the same compound, the inhibition at 500 µg/mL in assay [5] was determined as 71.4%.

For the compound `NC(=O)c1ncn([C@@H]2O[C@H](CO)[C@@H](O)[C@H]2O)n1` [RIBAVIRIN], in assay [3], the inhibition at 100 µg/mL stood at 12.5%. For the same compound, the Activity in assay [4] came out at 38.9%; in assay [6], 8.2%; in assay [7], 36.7%; in assay [8], 9.8%; in assay [9] it was 33.8%; in assay [10], 7.5%. The inhibition at 500 µg/mL in assay [5] was 40%.

With `COc1cc2c3c(c4cc(OC)c(OC)cc4c2cc1OC)CN1CCC[C@@H]1C3` [TYLOPHORINE], the inhibition at 100 µg/mL in assay [3] stood at 21.1%. Further, the Activity in [4] came to 47.6%; in [6] it was 26.4%; in assay [7], 44.2%; in assay [8], 15.1%; in [9] it was 39%; in assay [10], 22.5%. Besides, the inhibition at 500 µg/mL in [5] turned out to be 49.7%.
